These results are taken from ChEMBL document CHEMBL4004836, “Design, synthesis and anticancer properties of IsoCombretaQuinolines as potent tubulin assembly inhibitors” (Eur J Med Chem, 2017).

Activity calls are given as the source filed them. The rule behind the calls is not given here.

In one experiment the test system is K562. Description: Cytotoxicity against human K562 cells assessed as decrease in cell growth after 72 hrs by resazurin dye-based fluorimetric method. Type of experiment: functional. Conditions: K562, 72 h. The gist of the method: (§1)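 Lines grown in RPMI 1640 with 10% FCS and 1% glutamine, 37 °C, 5% CO2. K562R is a doxorubicin-resistant K562 line. Seeded 5 × 10^3 cells/well, compound in DMSO (<0.1%) added after 24 h, then 72 h exposure. Resazurin for 2 h, fluorescence ex 560/em 590 nm. IC50 from 50% fluorescence drop versus untreated cells. Triplicate, averaged.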
For orientation: The colour change of resazurin is a common sign of viable cells or microbes.

Experiment [1] concerns A549. The experiment is described as follows: Cell cycle arrest in human A549 cells assessed as accumulation at G2/M phase at 10 nM after 24 hrs by propidium iodide staining-based flow cytometric method. In kind it is functional. The gist of the method: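 Exponentially growing A549 cells exposed for 24 h to 0.5, 1, 5 or 10 nM, with DMSO alone as control. DNA content read by propidium iodide staining and flow cytometry to give the cell-cycle profile.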
On the technique in general: Flow cytometry measures light scatter and fluorescence of single cells or particles in a stream.

Experiment [2] deals with A549. The experiment is described as follows: Induction of microtubule network fragmentation in human A549 cells after 24 hrs by DAPI staining-based inverted microscopic method. Type of experiment: cell-based. Summed up: (§2)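 A549 cells on chamber slides, 24 h with or without compound. Fixed in 2% paraformaldehyde for 30 min, permeabilized with 0.25% Triton X-100, blocked with 1% BSA/10% goat serum. Mouse anti-β-tubulin overnight at 4 °C, then Alexa 647 secondary with Hoechst 33258 for 2 h, Alexa 488 phalloidin for F-actin. Imaged by inverted microscope, 60X oil objective.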

Experiment [3] can be described thus: Inhibition of sheep brain tubulin assembly by DAPI staining-based fluorimetric method. On the set-up: species or system Ovis aries. Summed up: (§3)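 Sheep brain tubulin purified by two assembly-disassembly cycles, about 2-3 mg/mL in 0.1 M MES, 0.5 mM MgCl2, 1 mM EGTA, 1 mM GTP, pH 6.6. Assembly followed by DAPI fluorescence at 37 °C. IC50 = concentration halving maximum assembly rate versus no compound. Single-point values given as % inhibition at 100 µM. Mean of three experiments.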

The subject of experiment [4] is A549. The experiment is described as follows: Disruption of microtubule network organization in human A549 cells assessed as decrease in mitotic spindle formation after 24 hrs by DAPI staining-based inverted microscopic method. In kind it is cell-based. The gist of the method:
as §2

The subject of a further experiment is HCT-116. Description: Cytotoxicity against human HCT116 cells assessed as decrease in cell growth after 72 hrs by resazurin dye-based fluorimetric method. In kind it is functional. Conditions: HCT-116, 72 h. Summed up: as §1
A short description of experiment [5]: Cytotoxicity against human U87 cells assessed as decrease in cell growth after 72 hrs by resazurin dye-based fluorimetric method. The note with it: U-87 MG. In kind it is functional, U-87MG ATCC. Summed up:
as §1

In experiment [6] the test system is A549. The experiment is described as follows: Cytotoxicity against human A549 cells assessed as decrease in cell growth after 72 hrs by resazurin dye-based fluorimetric method. Type of experiment: functional. The note with it: A549, 72 h. The gist of the method:
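A549 grown in DMEM (4.5 g/L glucose, 10% FCS, 1% glutamine), 37 °C, 5% CO2. Seeded 5 × 10^3 cells/well, compound in DMSO (<0.1%) added after 24 h, 72 h exposure. Resazurin (CellTiter-Blue) for 2 h, fluorescence ex 560/em 590 nm. IC50 = concentration halving fluorescence versus untreated cells. Triplicate; mean of three experiments.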

Another experiment has as its system K-562R. Description: Cytotoxicity against human K562R cells assessed as decrease in cell growth after 72 hrs by resazurin dye-based fluorimetric method. In kind it is functional. The gist of the method:
as §1

For another experiment, the species on record is Ovis aries. Description: Inhibition of sheep brain tubulin assembly at 100 uM by DAPI staining-based fluorimetric method relative to control. The gist of the method:
as §3

With `C=C(c1ccc(OC)c(O)c1)c1cc(C)nc2ccccc12`, the IC50 was determined as 1.8 nM in the experiment on K562; 3900 nM in experiment [3]; 0.9 nM in the experiment with HCT-116; 1.5 nM in experiment [5]; 0.4 nM in the experiment on A549 [6]; 2.4 nM in the experiment on K-562R. For the same compound, the outcome with A549 [1] was Active. The Activity result in the experiment on A549 [2] and with A549 [4] was “Dose-dependent effect” throughout.
Take `C=C(c1ccc(OC)cc1)c1cc(CO)nc2ccccc12`: the IC50 in [3] came out at 14300 nM; in experiment [5], 390 nM.
`C=C(c1ccc(OC)cc1)c1cc(C)nc2ccccc12`: the IC50 with K562 stood at 17 nM; in experiment [3] it was 1100 nM; with HCT-116, 3 nM; in experiment [5], 21 nM; in the experiment on A549 [6], 18.5 nM; with K-562R, 0.7 nM.
Take `COc1ccc(C(=CC#N)c2cc(C)nc3ccccc23)cc1`: the IC50 with K562 was found to be 17 nM; in experiment [3] it was 1900 nM; in the experiment on HCT-116 it was 13.2 nM; in experiment [5], 0.25 nM; in the experiment with A549 [6] it was 79 nM; in the experiment on K-562R, 6.6 nM.
Take `C=C(c1ccc(OC)c(F)c1)c1cc(C)nc2ccccc12`: the IC50 is 5 nM in the experiment on K562; 2200 nM in experiment [3]; 9.6 nM in the experiment with HCT-116; 4 nM in experiment [5]; 9.5 nM in the experiment on A549 [6]; 2.4 nM in the experiment with K-562R.
`C=C(c1ccc(OC)cc1)c1nc2ccccc2nc1C` returned an inhibition in the experiment listed under Ovis aries of 24%. Moreover, the concentration for half-maximal inhibition (IC50) in experiment [5] was 690 nM.
Take `C=C(c1ccc(OC)cc1)c1cc(C(=O)OC)nc2ccccc12`: the IC50 in the experiment with K562 is 88 nM; in experiment [3] it was 3900 nM; in the experiment with HCT-116, 160 nM; in experiment [5], 2.3 nM; with K-562R, 18 nM.
`C=C(c1ccc(OC)c(O)c1)c1nc(C)nc2ccccc12`: the IC50 in [3] amounted to 600 nM; in experiment [5], 6.1 nM.
In the case of `C=C(c1ccc(OC)cc1)c1cc(C)cc2ccccc12`, the IC50 turned out to be 17100 nM in experiment [3] and 140 nM in [5].
As for `C=C(c1ccc(OC)cc1)c1cc(C(F)(F)F)nc2ccccc12`, in experiment [5], the IC50 turned out to be 21.7 nM.
Regarding `C=C(c1ccc(OC)cc1)c1cc(C(N)=O)nc2ccccc12`, the IC50 in experiment [3] worked out at 23800 nM; in experiment [5], 240 nM.
Take `C=C(c1ccc(OC)cc1)c1cc(C#N)nc2ccccc12`: the IC50 with K562 is 9 nM; in experiment [3], 1100 nM; in the experiment with HCT-116 it was 1.6 nM; in experiment [5] it was 1 nM; in the experiment on A549 [6] it was 50 nM; with K-562R, 0.9 nM.
In the experiment filed under Ovis aries, `C=C(c1ccc(OC)cc1)c1cc(C(=O)O)nc2ccccc12` yielded an inhibition of 29%. For the same compound, the IC50 in [5] came to 75 nM.
As for `COc1ccc(C(=O)c2cc(C)nc3ccccc23)cc1`, the IC50 with K562 amounted to 139 nM; in [3], 7200 nM; in the experiment with HCT-116, 130 nM; in experiment [5], 25 nM; in the experiment with K-562R it was 52 nM.
Compound `C=C(c1ccc(OC)cc1)c1nc(C)cc2ccccc12` came in with an inhibition in the experiment filed under Ovis aries of 53%. The IC50 in experiment [5] worked out at 300 nM.
In the case of `C=C(c1ccc(OC)c(O)c1)c1cc(OC)c(OC)c(OC)c1`, the IC50 in the experiment on K562 turned out to be 0.8 nM; in [3] it was 2000 nM; in [5], 7.8 nM; in the experiment on A549 [6], 8.2 nM; in the experiment on K-562R, 1.1 nM.
Take `C=C(c1ccc(OC)cc1)c1nc(C)nc2ccccc12`: the IC50 in experiment [5] is 40 nM.

The IC50 is the concentration that gives 50% inhibition. The term inhibition denotes the change of the read-out against control, counted positive when it falls. A high value points to a response far below the control.
